The source of these data is paper PMC3262993 (Chemmedchem, 2009).

The structures appear in SMILES notation. Where two headings read alike, the source gives them in different places.

Data set [1] relates to tactile allodynia in a paclitaxel-induced neuropathic pain model. As to the kind of experiment: Tactile allodynia in paclitaxel-induced neuropathic pain model. Format: in vivo, rat. The conditions noted are these: paclitaxel-treated rats; for Effect on mechanical (tactile) allodynia: intraperitoneal administration. The essentials:
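Adult male Sprague Dawley rats (120–150 g) were housed three per cage on a 12 h light/dark cycle. Paclitaxel was given at 1.0 mg kg−1 i.p. daily for 4 days (cumulative 4 mg kg−1), with vehicle 10 % Cremophor EL in saline at 1 mL kg−1. Hind-paw mechanical withdrawal was tested daily from day 0 after ≥30 min acclimation on wire mesh. Test compound was given i.p.; n = 5–6 per group.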

In data set [2] the target is recombinant human CB1 (hCB1) (Homo sapiens, UniProt P21554). Description: γ-[35S]GTP functional assay, hCB1. Format: biochemical.
Data set [3] addresses recombinant human CB2 (hCB2) (Homo sapiens, UniProt P34972). As to the kind of experiment: γ-[35S]GTP functional assay, hCB2. In kind it is biochemical. Conditions: for γ-[35S]GTP hCB2 Emax: percentage relative to the efficacy of compound 7.
For the next data set, the target named is hCB1 (Homo sapiens, UniProt P21554). As to the kind of experiment: Radioligand competitive binding assay, hCB1.
Another data set has as its target hCB2 (Homo sapiens, UniProt P34972). As to the kind of experiment: Radioligand competitive binding assay.
For data set [4] the following is noted: PBS, pH 7.4, at 2.0 × 10^-4 M.
For another data set, the system named is plasma protein. Conditions: 1.0E-05 M.
The target of a further data set is K+ channel hERG (Homo sapiens, UniProt Q12809).
For data set [5], the system named is neuropathic pain in spinal nerve ligation and paclitaxel-induced neuropathy models. Conditions: cited from earlier work.
[6] abbreviates: read-out: Ki hCB2, CHO-K1 membranes, 1 nM [3H]7, mean ± SEM.

hCB2, sequence (P34972 whole entry): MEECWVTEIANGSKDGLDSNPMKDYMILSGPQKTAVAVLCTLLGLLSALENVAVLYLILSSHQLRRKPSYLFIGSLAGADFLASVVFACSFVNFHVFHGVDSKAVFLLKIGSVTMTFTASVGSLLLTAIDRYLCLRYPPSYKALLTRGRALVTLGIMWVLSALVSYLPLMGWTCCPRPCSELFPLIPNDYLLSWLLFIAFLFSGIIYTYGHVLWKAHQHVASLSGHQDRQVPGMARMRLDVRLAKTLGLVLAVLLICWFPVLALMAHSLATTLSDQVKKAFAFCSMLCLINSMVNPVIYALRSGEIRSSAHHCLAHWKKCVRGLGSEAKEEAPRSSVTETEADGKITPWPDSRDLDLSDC
recombinant human CB2 (hCB2), sequence (P34972 whole entry): as above
recombinant human CB1 (hCB1), sequence (P21554 whole entry): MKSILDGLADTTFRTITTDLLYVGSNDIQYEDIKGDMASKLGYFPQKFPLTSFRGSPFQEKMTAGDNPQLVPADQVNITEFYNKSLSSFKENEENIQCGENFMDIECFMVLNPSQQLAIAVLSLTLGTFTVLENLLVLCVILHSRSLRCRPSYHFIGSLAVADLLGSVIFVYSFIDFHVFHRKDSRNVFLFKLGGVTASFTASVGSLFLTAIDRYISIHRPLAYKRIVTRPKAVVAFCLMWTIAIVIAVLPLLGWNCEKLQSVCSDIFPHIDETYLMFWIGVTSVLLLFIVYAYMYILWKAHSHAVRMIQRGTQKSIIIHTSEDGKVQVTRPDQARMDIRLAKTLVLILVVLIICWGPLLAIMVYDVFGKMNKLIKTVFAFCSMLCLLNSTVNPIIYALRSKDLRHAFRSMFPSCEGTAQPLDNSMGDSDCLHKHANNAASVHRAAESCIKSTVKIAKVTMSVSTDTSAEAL
hCB1, sequence (P21554 whole entry): as above
K+ channel hERG, sequence (Q12809 whole entry): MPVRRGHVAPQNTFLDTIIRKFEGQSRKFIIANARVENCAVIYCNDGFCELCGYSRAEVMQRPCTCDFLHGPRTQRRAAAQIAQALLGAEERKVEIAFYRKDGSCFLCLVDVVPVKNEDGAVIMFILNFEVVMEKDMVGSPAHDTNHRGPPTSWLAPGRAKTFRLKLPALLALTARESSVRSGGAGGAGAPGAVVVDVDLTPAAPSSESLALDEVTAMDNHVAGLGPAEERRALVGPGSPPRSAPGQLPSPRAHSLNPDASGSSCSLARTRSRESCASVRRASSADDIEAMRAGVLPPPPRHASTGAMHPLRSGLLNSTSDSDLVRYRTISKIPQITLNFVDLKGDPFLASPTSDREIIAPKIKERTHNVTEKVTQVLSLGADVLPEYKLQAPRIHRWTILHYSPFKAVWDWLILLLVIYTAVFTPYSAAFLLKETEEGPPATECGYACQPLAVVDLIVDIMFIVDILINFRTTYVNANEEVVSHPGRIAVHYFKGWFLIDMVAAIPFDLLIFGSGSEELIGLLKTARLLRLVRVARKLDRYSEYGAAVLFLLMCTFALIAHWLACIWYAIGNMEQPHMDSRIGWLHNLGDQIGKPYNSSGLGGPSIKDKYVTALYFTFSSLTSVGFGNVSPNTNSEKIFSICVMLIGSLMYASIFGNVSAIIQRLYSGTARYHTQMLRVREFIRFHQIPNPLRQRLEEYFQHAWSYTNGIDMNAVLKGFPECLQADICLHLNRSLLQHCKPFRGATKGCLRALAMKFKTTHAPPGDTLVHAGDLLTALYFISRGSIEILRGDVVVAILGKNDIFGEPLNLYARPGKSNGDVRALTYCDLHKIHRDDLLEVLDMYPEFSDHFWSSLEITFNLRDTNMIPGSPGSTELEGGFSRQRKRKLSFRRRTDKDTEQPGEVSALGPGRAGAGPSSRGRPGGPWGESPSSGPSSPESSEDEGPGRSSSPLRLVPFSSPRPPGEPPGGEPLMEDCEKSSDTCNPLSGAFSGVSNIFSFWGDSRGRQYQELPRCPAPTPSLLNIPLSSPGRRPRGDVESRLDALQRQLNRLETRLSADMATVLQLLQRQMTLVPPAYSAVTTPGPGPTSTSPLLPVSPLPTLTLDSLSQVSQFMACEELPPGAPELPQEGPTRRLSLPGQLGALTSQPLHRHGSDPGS

Turning to `CN1CCCCC1Cn1cc(C(=O)c2cc([N+](=O)[O-])ccc2I)c2ccccc21` (stereo not shown) [Compound 1, AM1241, reference compound], the “Effects on tactile allodynia versus vehicle” value in data set [1] (i.p., 1, 3 and 5 mg kg^-1) was “not significantly different from the effects induced by the vehicle”. In data set [1], the “Effect on mechanical (tactile) allodynia” value is reported as “did not affect the paw withdrawal threshold”.
Turning to `CC1(Cc2ccccc2)COc2ccc(C(=O)NC3CCCCC3)cc21` (stereo not shown) [Compound 14, 3-Benzyl-3-methyl-2,3-dihydrobenzofuran-5-carboxylic acid cyclohexylamide], in data set [2], the half-maximal effective concentration (EC50) was above 10000 nM.
The same measure, in the same setting: next, `CC1(Cc2ccccc2)COc2cc(C(=O)NC3CCCCC3)ccc21` (stereo not shown) [Compound 17, 3-Benzyl-3-methyl-2,3-dihydrobenzofuran-6-carboxylic acid cyclohexylamide]: above 10000 nM.
`CC1(Cc2ccccc2)COc2cc(C(=O)N3CCCCC3)ccc21` (stereo not shown) [Compound 18, 3-Benzyl-3-methyl-2,3-dihydrobenzofuran-6-carboxylic acid piperidine amide]: the “γ-[35S]GTP hCB2 Emax” value in data set [3] turned out to be 88.3%. Further, the inhibition constant (Ki) on hCB1 (read-out: Ki hCB1, mean ± SEM) is above 10000 nM. Further, the Ki on hCB2 (setting [6]) turned out to be 422 ± 123 nM. The Aqueous solubility in data set [4] is reported as 31.8 ± 1.8 μm μM. In the data set on plasma protein, the “Protein bound (human)” value was 82.8 ± 11.1% and the “Protein recovery (human)” value was 95.6 ± 13.6%. For the same molecule, the “Intestinal permeability, assessment” value in the data set with TC7 is “compatible with oral administration with no efflux”. Further, in the data set on TC7 (TC7, pH 6.5/7.4), the “A–B permeability (% recovery)” value stood at 63.5 ± 6.5% and the “B–A permeability (% recovery)” value is on record as 85.5 ± 0.5%. Besides, in the data set on TC7 (TC7, pH 6.5/7.4, 1.0E-05 M), the “A–B permeability” value is recorded as 52.2 ± 1.7 10^−6 cm s^−1 and the “B–A permeability” value is recorded as 16.2 ± 0.2 10^−6 cm s^−1. Further, the “Genetic toxicity (Ames test)” value with strain TA98 (up to 10 μM) is on record as “No genetic toxicity”. The “Ames test (strain TA98 +S9)” value with strain TA98 (with S9) is recorded as below 0. Further, in the data set with strain TA98 (without S9), the “Ames test (strain TA98)” value is given as below 0. In addition, the Cardiac toxicity result at K+ channel hERG is “did not show any cardiac toxicity”. Moreover, the “K+ channel hERG automated patch-clamp (cardiac toxicity)” value at K+ channel hERG (at 1 μM) was “inactive at 1 μm”. Also, the “Effect on locomotor behavior” value in data set [5] (rats) was “without affecting locomotor behavior”. In addition, the “Effect on neuropathic pain” value in [5] (spinal nerve ligation and paclitaxel-induced neuropathy models in rats) is “reversed neuropathic pain”.
Consider `CCC/C=C/CC1(C)COc2cc(C(=O)N3CCCCC3)ccc21` (stereo not shown) [Compound 19], for which, in data set [2] (percentage relative to the efficacy of compound 7), the “γ-[35S]GTP hCB1 Emax” value is recorded as 60%. The “γ-[35S]GTP hCB2 Emax” value in [3] turned out to be 97.1%. In addition, the Ki at hCB2 (setting [6]) is 83.6 ± 23.8 nM. In addition, in data set [1] (i.p., 15 mg kg^-1), the “%MPE for reversing mechanical allodynia versus vehicle” value is reported as “significantly different (P <0.05) from that of the vehicle”. Moreover, the “Effect on mechanical (tactile) allodynia” value in [1] is recorded as “suppressed mechanical allodynia”.
For `CCC/C=C/CC1(C)COc2cc(C(=O)NC3CCCCC3)ccc21` (stereo not shown) [Compound 20, 3-((E)-Hex-2-enyl)-3-methyl-2,3-dihydrobenzofuran-6-carboxylic acid cyclohexylamide], the EC50 in data set [2] is above 10000 nM; in data set [3] it was 839 ± 5.5 nM. The inhibition constant Ki at hCB1 and at hCB2 was above 1000 nM each time.
As to `CC1(Cc2ccccc2)COc2cc(C(=O)N3CCOCC3)ccc21` (stereo not shown) [Compound 22, (3-Benzyl-3-methyl-2,3-dihydrobenzofuran-6-yl)morpholinomethanone], the EC50 is above 10000 nM in [2] and 5583 ± 4.4 nM in [3].
The matching figures for `CN(C(=O)c1ccc2c(c1)OCC2(C)Cc1ccccc1)C(C)(C)C` (stereo not shown) [Compound 23, 3-Benzyl-N-tert-butyl-N,3-dimethyl-2,3-dihydrobenzofuran-6-carboxamide]: 2580 ± 1.5 nM and 95.3 ± 1.8 nM.
Take `CC1(Cc2ccccc2)COc2cc(C(=O)NCC3CCOCC3)ccc21` (stereo not shown) [Compound 24, 3-Benzyl-3-methyl-2,3-dihydrobenzofuran-6-carboxylic acid (tetrahydropyran-4-ylmethyl)amide]: the EC50 is above 10000 nM in data set [2] and 659 ± 1.4 nM in data set [3].
The matching figures for `CC1(Cc2cccc3ccccc23)COc2cc(C(=O)NC3CCCCC3)ccc21` (stereo not shown) [Compound 27, 3-Methyl-3-naphthalen-1-ylmethyl-2,3-dihydrobenzofuran-6-carboxylic acid cyclohexylamide]: above 10000 nM and above 10000 nM.
For `CC1(Cc2cccc3ccccc23)COc2cc(C(=O)N3CCCCC3)ccc21` (stereo not shown) [Compound 28, (3-Methyl-3-naphthalen-1-ylmethyl-2,3-dihydrobenzofuran-6-yl)-piperidin-1-ylmethanone] the same measures were above 10000 nM and above 10000 nM.
Take `CC1(Cc2ccc3ccccc3c2)COc2cc(C(=O)N3CCCCC3)ccc21` (stereo not shown) [Compound 29, (3-Methyl-3-naphthalen-2-ylmethyl-2,3-dihydrobenzofuran-6-yl)-piperidin-1-ylmethanone]: the EC50 in data set [2] is above 10000 nM; in [3], 875 ± 1.4 nM. Further, the Ki was found to be 430 ± 39 nM on hCB1 and 490 ± 45 nM on hCB2.
On to `CC1(Cc2ccc(Cl)cc2)COc2cc(C(=O)N3CCCCC3)ccc21` (stereo not shown) [Compound 30, [3-(4-Chlorobenzyl)-3-methyl-2,3-dihydrobenzofuran-6-yl]piperidin-1-ylmethanone], for which the EC50 in data set [2] was 1363 ± 1.4 nM; in data set [3] it was 56.2 ± 1.2 nM. Further, the maximal response (Emax) in data set [2] (read-out: γ-[35S]GTP hCB1 Emax) was determined as 86.9%. The molecule also returned a Ki at hCB2 of 123 ± 16.5 nM.
As for `COc1ccc(CC2(C)COc3cc(C(=O)N4CCCCC4)ccc32)cc1` (stereo not shown) [Compound 31, [3-[(4-Methoxyphenyl)methyl]-3-methyl-2,3-dihydrobenzofuran-6-yl]-(1-piperidyl)methanone], the figures for the EC50 in data set [2] and in data set [3] were above 10000 nM and 235 nM, respectively.
The matching figures for `CC1(Cc2ccncc2)COc2cc(C(=O)N3CCCCC3)ccc21` (stereo not shown) [Compound 32, [3-Methyl-3-(4-pyridylmethyl)-2,3-dihydrobenzofuran-6-yl]-(1-piperidyl)methanone]: above 10000 nM and 2800 nM.
As for `C[C@@]1(Cc2ccccc2)COc2cc(C(=O)N3CCCCC3)ccc21` [Compound 33, (S)-3-Benzyl-3-methyl-2,3-dihydrobenzofuran-6-carboxylic acid piperidine amide], the “γ-[35S]GTP hCB2 Emax” value in [3] was 86%.
As to `C[C@]1(Cc2ccccc2)COc2cc(C(=O)N3CCCCC3)ccc21` [Compound 34, (R)-3-benzyl-3-methyl-2,3-dihydrobenzofuran-6-carboxylic acid piperidine amide], the “γ-[35S]GTP hCB2 Emax” value in [3] is 43.3%.
